Assay results: ChEMBL document CHEMBL3414542, “Design and synthesis of celastrol derivatives as anticancer agents” (Eur J Med Chem, 2015)

Legend:
[1] = Anticancer activity against human SGC7901 cells assessed as cell survival after 48 hrs by MTT assay; format: functional, cell-based; settings: SGC-7901, 48 h
Outline: (§1)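 MTT colorimetric assay. MTT was added (4 h, 37 °C), followed by DMSO, and absorbance was read at 570 nm. IC50 is the concentration giving 50% cell survival. Values are the mean ± SD of three independent experiments in triplicate.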

[2] = Anticancer activity against human SMMC7721 cells assessed as cell survival after 48 hrs by MTT assay; format: functional, cell-based; settings: SMMC-7721, 48 h; outline: as §1
MGC-803 [3] = experiment: Anticancer activity against human MGC803 cells assessed as cell survival after 48 hrs by MTT assay; format: functional, cell-based; settings: MGC-803, 48 h; outline: as §1
HepG2 [4] = experiment: Anticancer activity against human HepG2 cells assessed as cell survival after 48 hrs by MTT assay; format: functional, cell-based; settings: HepG2, 48 h; outline: as §1
[5] = molecular target: Telomerase reverse transcriptase (Homo sapiens, UniProt O14746); experiment: Inhibition of telomerase in human MGC803 cell extracts after 24 hrs by TRAP-PCR-ELISA; parameters: species or system MGC-803
Telomerase reverse transcriptase, sequence (O14746 whole entry): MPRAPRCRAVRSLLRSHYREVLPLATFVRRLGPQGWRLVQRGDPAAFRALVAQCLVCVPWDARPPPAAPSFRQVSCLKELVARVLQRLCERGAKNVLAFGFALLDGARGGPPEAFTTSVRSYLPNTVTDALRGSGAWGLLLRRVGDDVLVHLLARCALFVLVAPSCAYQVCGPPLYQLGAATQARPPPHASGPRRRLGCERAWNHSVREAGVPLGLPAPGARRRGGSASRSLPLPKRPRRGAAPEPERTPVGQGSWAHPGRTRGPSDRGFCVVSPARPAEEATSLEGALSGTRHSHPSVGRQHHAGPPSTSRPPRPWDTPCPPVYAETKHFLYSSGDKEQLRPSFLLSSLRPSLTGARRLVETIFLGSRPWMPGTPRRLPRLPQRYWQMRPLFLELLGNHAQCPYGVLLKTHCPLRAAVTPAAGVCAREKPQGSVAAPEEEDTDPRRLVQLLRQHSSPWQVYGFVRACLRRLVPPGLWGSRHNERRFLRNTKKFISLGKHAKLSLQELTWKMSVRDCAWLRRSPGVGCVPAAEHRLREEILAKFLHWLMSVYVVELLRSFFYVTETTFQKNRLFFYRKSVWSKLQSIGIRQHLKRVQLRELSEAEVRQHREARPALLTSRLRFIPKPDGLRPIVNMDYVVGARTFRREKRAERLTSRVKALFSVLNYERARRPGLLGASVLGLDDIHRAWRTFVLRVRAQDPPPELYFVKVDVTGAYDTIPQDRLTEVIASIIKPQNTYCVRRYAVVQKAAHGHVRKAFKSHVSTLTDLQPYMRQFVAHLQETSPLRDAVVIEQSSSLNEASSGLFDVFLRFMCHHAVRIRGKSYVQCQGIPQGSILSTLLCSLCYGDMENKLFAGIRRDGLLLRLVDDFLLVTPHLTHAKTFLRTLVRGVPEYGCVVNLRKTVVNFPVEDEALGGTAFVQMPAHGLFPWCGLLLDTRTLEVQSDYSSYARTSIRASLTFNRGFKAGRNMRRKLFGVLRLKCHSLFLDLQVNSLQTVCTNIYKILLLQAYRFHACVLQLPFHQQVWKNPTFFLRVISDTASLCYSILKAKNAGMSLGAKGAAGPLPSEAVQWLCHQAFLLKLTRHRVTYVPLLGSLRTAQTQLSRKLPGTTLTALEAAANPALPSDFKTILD
Outline: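 MGC-803 cells were grown in DMEM with 10% FBS, streptomycin and penicillin at 37 °C, 5% CO2, and 5 × 10^4 cells were seeded and allowed to adhere. Cells were exposed to staurosporine and test agents (60 to 0.0821 […] series) for 24 h, then scraped, washed, lysed in RIPA buffer on ice for 30 min, and spun at 12,000 g for 20 min at 4 °C. Extract (2 µL) was run in a TRAP-PCR-ELISA with anti-DIG peroxidase detection and read at 490 nm. Values are mean ± SD.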

[6] = Octanol-water partition coefficient, log P of the compound by shake-flask method; format: physicochemical
Outline: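 Shake-flask method: the solute was dissolved in octanol and water and its concentration in each phase was measured by HPLC. Log P is the logarithm of the octanol/aqueous concentration ratio.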

MGC-803 [7] = experiment: Ratio of celastrol IC50 to compound IC50 for human MGC803 cells assessed as cell survival after 48 hrs by MTT assay; format: functional
HepG2 [8] = experiment: Ratio of celastrol IC50 to compound IC50 for human HepG2 cells assessed as cell survival after 48 hrs by MTT assay; format: functional
SMMC-7721 [9] = experiment: Induction of apoptosis in human SMMC7721 cells assessed as necrotic cells at 0.5 uM after 48 hrs by annexin V/PI staining based flow cytometry (reference value: 0%); format: functional
SMMC-7721 [10] = experiment: Induction of apoptosis in human SMMC7721 cells assessed […] cells at 0.5 uM after 48 hrs by annexin V/PI staining based flow cytometry (reference value: 0.434%); format: functional; settings: SMMC-7721, 48 h, read-out: Activity
SMMC-7721 [11] = experiment: Induction of apoptosis in human SMMC7721 cells assessed as non-viable cells at 0.5 uM after 48 hrs by annexin V/PI staining based flow cytometry (reference value: 1.56%); format: functional
SMMC-7721 [12] = experiment: Induction of apoptosis in human SMMC7721 cells assessed as normal cells at 0.5 uM after 48 hrs by annexin V/PI staining based flow cytometry (reference value: 98%); format: functional

Q: Which results are given for `O=c1[nH]cc(F)c(=O)[nH]1` [FLUOROURACIL]?
A: IC50 [1]: 6.12 µM; IC50 [2]: 4.87 µM; IC50 (MGC-803 [3]): 3.58 µM; IC50 (HepG2 [4]): 5.86 µM

Q: Which results are given for `CC1=C(O)C(=O)C=C2C1=CC=C1[C@@]2(C)CC[C@@]2(C)[C@@H]3C[C@](C)(C(=O)N4CCN(CCN5CCOCC5)CC4)CC[C@]3(C)CC[C@]12C`?
A: IC50 [1]: 8.1 µM; IC50 [2]: 12.3 µM; IC50 (MGC-803 [3]): 13.4 µM; IC50 (HepG2 [4]): 16.4 µM; IC50 [5]: 15.2 µM; logP [6]: 3.5

Q: For `CC1=C(O)C(=O)C=C2C1=CC=C1[C@@]2(C)CC[C@@]2(C)[C@@H]3C[C@](C)(C(=O)N4CCOCC4)CC[C@]3(C)CC[C@]12C`, which IC50 [1] is on record?
A: 8.74 µM

Q: What about the IC50 [2] of the same compound?
A: 10.7 µM

Q: What about the IC50 (MGC-803 [3]) of the same compound?
A: 30.7 µM

Q: What about the IC50 (HepG2 [4]) of the same compound?
A: 22.7 µM

Q: And the IC50 [5]?
A: 8.01 µM

Q: What about the logP [6] of the same compound?
A: 3.8

Q: With `CNC(=O)[C@]1(C)CC[C@]2(C)CC[C@]3(C)C4=CC=C5C(=CC(=O)C(O)=C5C)[C@]4(C)CC[C@@]3(C)[C@@H]2C1` as the compound, how does the IC50 [1] read?
A: 9.38 µM

Q: What about the IC50 [2] of the same compound?
A: 7.62 µM

Q: What about the IC50 (MGC-803 [3]) of the same compound?
A: 24.1 µM

Q: What about the IC50 (HepG2 [4]) of the same compound?
A: 10.6 µM

Q: And the IC50 [5]?
A: 15.1 µM

Q: And the logP [6]?
A: 3.96

Q: With `COc1cccc2c1C(=O)c1c(O)c3c(c(O)c1C2=O)C[C@@](O)(C(=O)CO)C[C@@H]3O[C@H]1C[C@H](N)[C@H](O)[C@H](C)O1` [DOXORUBICIN] as the compound, how does the IC50 [1] read?
A: 1.45 µM

Q: And the IC50 [2]?
A: 1.22 µM

Q: And the IC50 (MGC-803 [3])?
A: 1.19 µM

Q: What about the IC50 (HepG2 [4]) of the same compound?
A: 0.87 µM

Q: With `CC1=C(O)C(=O)C=C2C1=CC=C1[C@@]2(C)CC[C@@]2(C)[C@@H]3C[C@](C)(C(=O)N(C)C)CC[C@]3(C)CC[C@]12C` as the compound, how does the IC50 [1] read?
A: 10.5 µM

Q: What about the IC50 [2] of the same compound?
A: 20 µM

Q: What about the IC50 (MGC-803 [3]) of the same compound?
A: 6.3 µM

Q: And the IC50 (HepG2 [4])?
A: 11.2 µM

Q: What about the IC50 [5] of the same compound?
A: 21 µM

Q: And the logP [6]?
A: 4.2

Q: With `CC1=C(O)C(=O)C=C2C1=CC=C1[C@@]2(C)CC[C@@]2(C)[C@@H]3C[C@](C)(C(=O)NCC(C)O)CC[C@]3(C)CC[C@]12C` (stereo partly specified) as the compound, how does the IC50 [1] read?
A: 0.1 µM

Q: And the IC50 [2]?
A: 0.61 µM

Q: And the IC50 (MGC-803 [3])?
A: 1.22 µM

Q: And the IC50 (HepG2 [4])?
A: 0.28 µM

Q: What about the IC50 [5] of the same compound?
A: 0.34 µM

Q: And the logP [6]?
A: 3.49

Q: And the “Ratio IC50” value (MGC-803 [7])?
A: 1.3

Q: And the “Ratio IC50” value (HepG2 [8])?
A: 14.3

Q: For `CC1=C(O)C(=O)C=C2C1=CC=C1[C@@]2(C)CC[C@@]2(C)[C@@H]3C[C@](C)(C(=O)O)CC[C@]3(C)CC[C@]12C` [CELASTROL], which IC50 [1] is on record?
A: 0.15 µM

Q: What about the IC50 [2] of the same compound?
A: 0.58 µM

Q: And the IC50 (MGC-803 [3])?
A: 1.55 µM

Q: And the IC50 (HepG2 [4])?
A: 4.01 µM

Q: And the IC50 [5]?
A: 0.78 µM

Q: What about the logP [6] of the same compound?
A: 4.38

Q: For `C/C(=C\C(=O)Nc1ccccc1C(=O)O)c1ccc2ccccc2c1`, which IC50 [5] is on record?
A: 0.41 µM

Q: Which IC50 [1] does the source give for `CCCCNC(=O)[C@]1(C)CC[C@]2(C)CC[C@]3(C)C4=CC=C5C(=CC(=O)C(O)=C5C)[C@]4(C)CC[C@@]3(C)[C@@H]2C1` here?
A: 4.9 µM

Q: What about the IC50 [2] of the same compound?
A: 6.88 µM

Q: And the IC50 (MGC-803 [3])?
A: 3.55 µM

Q: What about the IC50 (HepG2 [4]) of the same compound?
A: 3.07 µM

Q: Which IC50 [1] does the source give for `CC1=C(O)C(=O)C=C2C1=CC=C1[C@@]2(C)CC[C@@]2(C)[C@@H]3C[C@](C)(C(=O)N4CCN(CCO)CC4)CC[C@]3(C)CC[C@]12C` here?
A: 3.81 µM

Q: What about the IC50 [2] of the same compound?
A: 1.84 µM

Q: What about the IC50 (MGC-803 [3]) of the same compound?
A: 10.3 µM

Q: What about the IC50 (HepG2 [4]) of the same compound?
A: 8.7 µM

Q: What about the IC50 [5] of the same compound?
A: 2.01 µM

Q: What about the logP [6] of the same compound?
A: 3.44

Q: With `CCOC(=O)[C@]1(C)CC[C@]2(C)CC[C@]3(C)C4=CC=C5C(=CC(=O)C(O)=C5C)[C@]4(C)CC[C@@]3(C)[C@@H]2C1` as the compound, how does the IC50 [1] read?
A: 11.5 µM

Q: What about the IC50 [2] of the same compound?
A: 9.28 µM

Q: And the IC50 (MGC-803 [3])?
A: 12 µM

Q: What about the IC50 (HepG2 [4]) of the same compound?
A: 15.2 µM

Q: And the IC50 [5]?
A: 18.6 µM

Q: What about the logP [6] of the same compound?
A: 4.98

Q: What does the source list for `CC1=C(O)C(=O)C=C2C1=CC=C1[C@@]2(C)CC[C@@]2(C)[C@@H]3C[C@](C)(C(=O)NCCO)CC[C@]3(C)CC[C@]12C`?
A: IC50 [1]: 0.16 µM; IC50 [2]: 0.3 µM; IC50 (MGC-803 [3]): 0.39 µM; IC50 (HepG2 [4]): 0.61 µM; IC50 [5]: 0.11 µM; logP [6]: 3.44; Activity (SMMC-7721 [9]): 1.24%; viability at 0.5 µM (SMMC-7721 [10]): 13.2%; Activity (SMMC-7721 [11]): 48%; Activity (SMMC-7721 [12]): 37.6%; Ratio IC50 (MGC-803 [7]): 4; Ratio IC50 (HepG2 [8]): 6.6

Q: Which IC50 [1] does the source give for `CC1=C(O)C(=O)C=C2C1=CC=C1[C@@]2(C)CC[C@@]2(C)[C@@H]3C[C@](C)(C(=O)N4CCN(CCN(C)C)CC4)CC[C@]3(C)CC[C@]12C` here?
A: 1.33 µM

Q: What about the IC50 [2] of the same compound?
A: 2.58 µM

Q: What about the IC50 (MGC-803 [3]) of the same compound?
A: 1 µM

Q: What about the IC50 (HepG2 [4]) of the same compound?
A: 5.21 µM

Q: What about the IC50 [5] of the same compound?
A: 1.41 µM

Q: What about the logP [6] of the same compound?
A: 3.95
